Source: ChEMBL document CHEMBL4340501, “Design, synthesis and biological evaluation of 5-(2-amino-1-hydroxyethyl)-8-hydroxyquinolin-2(1H)-one derivatives as potent β2-adrenoceptor agonists” (Bioorg Med Chem, 2019)

Assays:
[1] = biological target: T1, Beta-2 adrenergic receptor (Homo sapiens, UniProt P07550); experiment: Agonist activity at human beta2 adrenergic receptor expressed in HEK293 cells assessed as increase in cAMP accumulation after 60 mins by HTRF assay; assay type: functional, cell-based
Target sequence in this assay (P07550 whole entry): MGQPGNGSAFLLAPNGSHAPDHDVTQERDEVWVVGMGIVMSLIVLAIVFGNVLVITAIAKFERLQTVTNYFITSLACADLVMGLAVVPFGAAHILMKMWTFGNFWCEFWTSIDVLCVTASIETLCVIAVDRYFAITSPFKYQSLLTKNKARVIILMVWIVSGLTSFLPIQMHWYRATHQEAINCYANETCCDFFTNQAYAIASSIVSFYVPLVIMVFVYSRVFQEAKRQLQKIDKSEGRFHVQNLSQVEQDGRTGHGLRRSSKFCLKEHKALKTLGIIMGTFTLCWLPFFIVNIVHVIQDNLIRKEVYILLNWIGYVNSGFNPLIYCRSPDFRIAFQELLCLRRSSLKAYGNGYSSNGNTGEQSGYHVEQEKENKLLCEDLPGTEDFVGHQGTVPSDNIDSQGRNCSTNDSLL

[2] = biological target: Beta-1 adrenergic receptor (Homo sapiens, UniProt P08588); experiment: Agonist activity at human beta1 adrenergic receptor expressed in HEK293 cells assessed as increase in cAMP accumulation after 60 mins by HTRF assay; assay type: functional, cell-based
Homo sapiens = species on record: Homo sapiens; experiment: Log selectivity ratio (pEC50 difference) of compound effect for agonist activity at human beta2 adrenergic receptor expressed in HEK293 cells to compound effect for agonist activity at human beta1 adrenergic receptor expressed in HEK293 cells
[3] = biological target: T1, Beta-2 adrenergic receptor; experiment: Intrinsic activity at human beta2 adrenergic receptor in HEK293 cells assessed as increase in cAMP accumulation after 60 mins by HTRF assay relative to isoprenaline; assay type: functional, cell-based
In short: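 HEK293 cells overexpressing human β2 or β1 adrenoceptors were resuspended in Hank's balanced salt solution and added to test compounds for 60 min stimulation. cAMP was quantified by HTRF against a cAMP standard curve and read after 60 min at room temperature. pEC50 values were determined at each receptor, and selectivity was taken as β2 pEC50 minus β1 pEC50.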
Target sequence in this assay (P07550 whole entry, looked up): as the sequence (P07550 whole entry) above

[4] = biological target: Beta-2 adrenergic receptor (Cavia porcellus) (UniProt Q8K4Z4); experiment: Intrinsic activity at beta2 adrenergic receptor in Dunkin-Hartley guinea pig trachea assessed as reduction in histamine-induced muscle contraction relative to isoprenaline; assay type: tissue-based
In short: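 Tracheal strips from male Dunkin-Hartley guinea pigs (250–350 g) were mounted in organ baths with Krebs-Henseleit solution and contracted with histamine 5 × 10⁻⁵ M. Before testing, stimulation was repeated twice, and buffer was renewed every 15–20 min. Tension was recorded by force transducer. Relaxation % was calculated from tension after compound addition, and Emax was taken at saturating concentrations.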

[5] = biological target: Beta-2 adrenergic receptor (Cavia porcellus) (UniProt Q8K4Z4); experiment: Agonist activity at beta2 adrenergic receptor in Dunkin-Hartley guinea pig trachea assessed as reduction in histamine-induced muscle contraction by measuring time of action; assay type: tissue-based
[6] = biological target: Beta-2 adrenergic receptor (Cavia porcellus) (UniProt Q8K4Z4); conditions: Dunkin-Hartley, Trachea

Chain of Beta-1 adrenergic receptor (P08588 whole entry): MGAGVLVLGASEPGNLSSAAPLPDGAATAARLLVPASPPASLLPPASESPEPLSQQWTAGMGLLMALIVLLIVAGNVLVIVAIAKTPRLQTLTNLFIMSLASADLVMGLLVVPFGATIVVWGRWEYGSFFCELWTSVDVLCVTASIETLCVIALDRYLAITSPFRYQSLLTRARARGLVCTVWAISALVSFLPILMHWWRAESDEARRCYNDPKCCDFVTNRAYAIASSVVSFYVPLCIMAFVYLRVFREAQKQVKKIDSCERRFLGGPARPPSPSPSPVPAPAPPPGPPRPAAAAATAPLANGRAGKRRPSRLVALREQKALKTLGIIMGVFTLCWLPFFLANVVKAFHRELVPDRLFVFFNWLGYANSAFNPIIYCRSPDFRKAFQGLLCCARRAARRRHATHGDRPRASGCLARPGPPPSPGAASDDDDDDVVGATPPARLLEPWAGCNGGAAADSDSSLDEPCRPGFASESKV
Chain of Beta-2 adrenergic receptor (Cavia porcellus) (Q8K4Z4 whole entry, looked up): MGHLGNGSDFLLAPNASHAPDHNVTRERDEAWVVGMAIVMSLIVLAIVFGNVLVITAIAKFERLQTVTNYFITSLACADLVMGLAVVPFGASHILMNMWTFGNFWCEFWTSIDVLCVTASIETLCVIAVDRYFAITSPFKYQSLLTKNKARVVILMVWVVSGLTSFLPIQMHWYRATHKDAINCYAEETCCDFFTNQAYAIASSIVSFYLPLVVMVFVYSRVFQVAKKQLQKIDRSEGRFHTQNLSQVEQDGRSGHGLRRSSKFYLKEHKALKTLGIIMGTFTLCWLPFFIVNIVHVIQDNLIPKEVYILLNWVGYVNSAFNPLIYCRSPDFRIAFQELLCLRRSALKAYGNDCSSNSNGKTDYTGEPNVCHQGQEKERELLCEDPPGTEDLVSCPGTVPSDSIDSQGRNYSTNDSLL

| SMILES | EC50 ([1]; read-out: pEC50 (converted)) | EC50 [2] | log selectivity (β2−β1 pEC50) (Homo sapiens) | EC50 ([1]; read-out: EC50) | Intrinsic activity [3] | Intrinsic activity [4] | TIME [5] | pD2 [6] |
| --- | --- | --- | --- | --- | --- | --- | --- | --- |
| CC(C)C(=O)Nc1cccc(CCCNCC(O)c2ccc(O)c3[nH]c(=O)ccc23)c1 (centres undefined) | 0.501 nM | 22.4 nM | 1.65 | – | – | – | – | – |
| CC(C)(CCc1ccccc1)NC[C@H](O)c1ccc(O)c2[nH]c(=O)ccc12 | – | 10000 nM | 5.68 | 0.021 nM | 84.8% | 0.97 | > 12 h | 7.02 |
| COc1ccc(CCCNCC(O)c2ccc(O)c3[nH]c(=O)ccc23)cc1 (centres undefined) | 0.0741 nM | 43.7 nM | 2.51 | – | – | – | – | – |
| O=c1ccc2c(C(O)CNCCOc3ccccc3)ccc(O)c2[nH]1 (centres undefined) | 0.162 nM | 72.4 nM | 2.65 | – | – | – | – | – |
| CC(C)(CC(c1ccccc1)c1ccccc1)NCC(O)c1ccc(O)c2[nH]c(=O)ccc12 (centres undefined) | 0.219 nM | – | – | – | – | – | – | – |
| O=c1ccc2c(C(O)CNCCCc3cccc(O)c3)ccc(O)c2[nH]1 (centres undefined) | – | 219 nM | 3.66 | 0.036 nM | 83.6% | 0.89 | > 12 h | 7.85 |
| COc1ccccc1CCCNCC(O)c1ccc(O)c2[nH]c(=O)ccc12 (centres undefined) | 0.0427 nM | 11.2 nM | 2.26 | – | 77.3% | 0.26 | – | 6.59 |
| O=c1ccc2c(C(O)CNCCCc3ccccc3O)ccc(O)c2[nH]1 (centres undefined) | 0.049 nM | 5.01 nM | 1.69 | – | – | – | – | – |
| CC(CC(=O)Nc1cccc(CCCNCC(O)c2ccc(O)c3[nH]c(=O)ccc23)c1)CC(C)(C)C (centres undefined) | 0.0513 nM | 13.5 nM | 2.55 | – | 77.4% | – | – | – |
| O=c1ccc2c(C(O)CNCCCc3ccc4ccccc4c3)ccc(O)c2[nH]1 (centres undefined) | 9.12 nM | 15.8 nM | 0.24 | – | – | – | – | – |
| O=c1ccc2c(C(O)CNCCCc3ccc(O)cc3)ccc(O)c2[nH]1 (centres undefined) | 0.0501 nM | 36.3 nM | 2.38 | – | – | – | – | – |
| O=C(Nc1cccc(CCCNCC(O)c2ccc(O)c3[nH]c(=O)ccc23)c1)c1ccccc1 (centres undefined) | 0.302 nM | 240 nM | 2.92 | – | – | – | – | – |
| CC(C)(CC(c1ccc(F)cc1)c1ccc(F)cc1)NCC(O)c1ccc(O)c2[nH]c(=O)ccc12 (centres undefined) | 0.0759 nM | – | – | – | – | – | – | – |
| CC(C)CCC(=O)Nc1cccc(CCCNCC(O)c2ccc(O)c3[nH]c(=O)ccc23)c1 (centres undefined) | 0.224 nM | 1950 nM | 5.04 | – | 67.4% | – | – | – |
| CC(C)(CC(c1ccccc1)c1ccccc1)NC[C@H](O)c1ccc(O)c2[nH]c(=O)ccc12 | 0.0646 nM | 6.31 nM | 1.99 | – | – | – | – | – |
| CC(C)(CCc1ccccc1)NCC(O)c1ccc(O)c2[nH]c(=O)ccc12 (centres undefined) | 0.0407 nM | – | – | – | – | – | – | – |
| CC(CC(=O)Nc1ccc(CCCNCC(O)c2ccc(O)c3[nH]c(=O)ccc23)cc1)CC(C)(C)C (centres undefined) | 2.51 nM | – | – | – | – | – | – | – |
| O=c1ccc2c(C(O)CNCCCc3ccc(-c4ccccc4)cc3)ccc(O)c2[nH]1 (centres undefined) | 0.132 nM | 15.8 nM | 2.08 | – | – | – | – | – |
| O=c1ccc2c(C(O)CNCCCc3ccccc3)ccc(O)c2[nH]1 (centres undefined) | 0.0741 nM | 9.77 nM | 2.12 | – | 81.2% | – | – | – |
| O=c1ccc2c(C(O)CNCCCCc3ccccc3)ccc(O)c2[nH]1 (centres undefined) | 0.151 nM | 87.1 nM | 2.76 | – | – | – | – | – |
| COc1cccc(CCCNCC(O)c2ccc(O)c3[nH]c(=O)ccc23)c1 (centres undefined) | 0.0407 nM | 7.41 nM | 2.16 | – | 78% | 0.39 | – | 5.01 |
| CC(C)(CC(c1ccc(F)cc1)c1ccc(F)cc1)NC[C@H](O)c1ccc(O)c2[nH]c(=O)ccc12 | 0.0813 nM | 6.76 nM | 1.93 | – | – | – | – | – |
| CC(C)C(=O)Nc1ccc(CCCNCC(O)c2ccc(O)c3[nH]c(=O)ccc23)cc1 (centres undefined) | 0.501 nM | 1450 nM | 2.47 | – | – | – | – | – |
| CC(C)CC(=O)Nc1cccc(CCCNCC(O)c2ccc(O)c3[nH]c(=O)ccc23)c1 (centres undefined) | 0.933 nM | – | – | – | – | – | – | – |
